Measurements taken from ChEMBL document CHEMBL1143854 (Antimicrob Agents Chemother, 2007).
The source made the active and inactive calls. No cut-off for these calls is given here.

How the values were obtained:
Assay type in all cases: functional, organism-based
Plasmodium falciparum [1] = assay: Reduction of [3H]chloroquine uptake in chloroquine-resistant Plasmodium falciparum RSA11 infected erythrocytes after 90 min
Outline: (§1)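 [3H]chloroquine (50.4 Ci/mmol) uptake into trophozoite-infected erythrocytes (5% parasitemia, 1.5% hematocrit), with unlabeled antimalarial added at the start, 90 min at 37°C. Cells spun through silicone oil, radioactivity counted by liquid scintillation. Uptake given as percent of untreated infected-cell control after subtracting uptake in uninfected erythrocytes. At least two experiments, each in triplicate.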

Plasmodium falciparum [2] = assay: Reduction of [3H]dihydroartemisinin uptake in chloroquine-sensitive Plasmodium falciparum FC27 infected erythrocytes after 90 min
Outline: (§2)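 Trophozoite-stage parasitized erythrocytes (5% parasitemia, 1.5% hematocrit) added to microtubes holding unlabeled antimalarial plus radiolabeled drug ([3H]DHA 1.4 Ci/mmol or [3H]CQ 50.4 Ci/mmol); 37°C, 90 min. Cells spun through silicon oil, radioactivity by liquid scintillation. Uptake as percent of control parasitized erythrocytes after subtracting uninfected-erythrocyte uptake; at least two experiments, each in triplicate.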

Plasmodium falciparum [3] = assay: Reduction of [3H]dihydroartemisinin uptake in chloroquine-sensitive Plasmodium falciparum 3D7 infected erythrocytes after 90 min; outline: as §2
Plasmodium falciparum [4] = assay: Antimalarial activity against chloroquine-sensitive Plasmodium falciparum FC27
Plasmodium falciparum [5] = assay: Antimalarial activity against chloroquine-sensitive Plasmodium falciparum T996
Plasmodium falciparum [6] = assay: Antimalarial activity against chloroquine-resistant Plasmodium falciparum 34-1/E
Plasmodium falciparum [7] = assay: Antimalarial activity against chloroquine-sensitive Plasmodium falciparum 3D7
Plasmodium falciparum [8] = assay: Reduction of [3H]dihydroartemisinin uptake in chloroquine-resistant Plasmodium falciparum K1 infected erythrocytes after 90 min
Outline: as §1, with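 “[3H]dihydroartemisinin (1.4” for “[3H]chloroquine (50.4”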

Plasmodium falciparum [9] = assay: Reduction of [3H]dihydroartemisinin uptake in chloroquine-resistant Plasmodium falciparum RSA11 infected erythrocytes after 90 min
Outline: as §1, with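 “[3H]dihydroartemisinin (1.4” for “[3H]chloroquine (50.4”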

Plasmodium falciparum [10] = assay: Reduction of [3H]chloroquine uptake in chloroquine-sensitive Plasmodium falciparum 3D7 infected erythrocytes after 90 min; outline: as §2
Plasmodium falciparum [11] = assay: Reduction of [3H]chloroquine uptake in chloroquine-sensitive Plasmodium falciparum FC27 infected erythrocytes after 90 min; outline: as §2
Plasmodium falciparum [12] = assay: Antimalarial activity against chloroquine-sensitive Plasmodium falciparum 106/1
Plasmodium falciparum [13] = assay: Antimalarial activity against chloroquine-resistant Plasmodium falciparum 7G8-mdr7G8
Plasmodium falciparum [14] = assay: Antimalarial activity against chloroquine-resistant Plasmodium falciparum K1
Plasmodium falciparum [15] = assay: Antimalarial activity against chloroquine-resistant Plasmodium falciparum RSA11

| SMILES | Activity (Plasmodium falciparum [1]) | Activity (Plasmodium falciparum [1]; K1) | Activity (Plasmodium falciparum [2]) | Activity (Plasmodium falciparum [3]) | IC50 (Plasmodium falciparum [4]) | IC50 (Plasmodium falciparum [5]) | IC50 (Plasmodium falciparum [6]) | IC50 (Plasmodium falciparum [7]) | Activity (Plasmodium falciparum [8]) | Activity (Plasmodium falciparum [9]) | Activity (Plasmodium falciparum [10]) | Activity (Plasmodium falciparum [11]) | IC50 (Plasmodium falciparum [12]) | IC50 (Plasmodium falciparum [13]) | IC50 (Plasmodium falciparum [14]) | IC50 (Plasmodium falciparum [15]) |
| --- | --- | --- | --- | --- | --- | --- | --- | --- | --- | --- | --- | --- | --- | --- | --- | --- |
| Clc1ccc2c(N3CCN(CCCN4CCN(c5ccnc6cc(Cl)ccc56)CC4)CC3)ccnc2c1 [PIPERAQUINE] | Active | Active | Active | Active | 29.6 nM | 19.9 nM | 16.4 nM | 36.9 nM | Active | Active | Active | Active | 22.2 nM | – | – | – |
| C[C@H]1[C@@H](O)O[C@@H]2O[C@@]3(C)CC[C@H]4[C@H](C)CC[C@@H]1[C@@]24OO3 | Active | Active | Active | Active | – | – | – | – | Active | Active | Active | Active | – | – | – | – |
| CO[C@H]1O[C@@H]2O[C@@]3(C)CC[C@H]4[C@H](C)CC[C@@H]([C@H]1C)[C@@]24OO3 | Active | Active | Active | Active | – | – | – | – | Active | Active | Active | Active | – | – | – | – |
| CCN(CC)CCCC(C)Nc1ccnc2cc(Cl)ccc12 (configuration not stated) | Active | Active | Active | Active | – | – | – | – | Active | Active | Active | Active | – | – | – | – |
| OC(c1cc(C(F)(F)F)nc2c(C(F)(F)F)cccc12)C1CCCCN1 (configuration not stated) | Active | Active | Active | Active | – | – | – | – | Active | Active | Active | Active | – | – | – | – |
| CCN(CC)Cc1cc(Nc2ccnc3cc(Cl)ccc23)ccc1O | – | – | Active | Active | 6.68 nM | 14.8 nM | 17.2 nM | 18.4 nM | Active | Active | – | – | 17.5 nM | 32.7 nM | 22.4 nM | 26.7 nM |
